According to ChEMBL document CHEMBL3407441, “Design, synthesis and docking studies of novel thienopyrimidine derivatives bearing chromone moiety as mTOR/PI3Kα inhibitors” (Eur J Med Chem, 2015):

Tests used:
[1] = target: T1, Serine/threonine-protein kinase mTOR (Homo sapiens, UniProt P42345); assay: Inhibition of mTOR kinase (unknown origin) using ULight-4E-BP1 as substrate after 1 hr by TR-FRET assay
[2] = target: T2, Phosphatidylinositol 4,5-bisphosphate 3-kinase catalytic subunit alpha isoform (Homo sapiens, UniProt P42336); assay: Inhibition of PI3K-alpha kinase (unknown origin) using ULight-4E-BP1 as substrate at 10 uM after 60 mins by luminescence assay; conditions: in the assay text read “L-alpha-phosphatidylinositol” for “ULight-4E-BP1”
How it was run: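 Kinase-Glo luminescent assay with 10 nM PI3Kα protein and lipid substrate prepared in 3% octyl-glucoside. The reaction was started by adding ATP in reaction buffer and ran 60 min. It was stopped with Kinase-Glo buffer, then luminescence was read.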

[3] = target: T2, Phosphatidylinositol 4,5-bisphosphate 3-kinase catalytic subunit alpha isoform; assay: Ratio of (E)-4-((2-(4,6-dimorpholino-1,3,5-triazin-2-yl)hydrazono)methyl)-2,6-dimethoxyphenol IC50 to compound IC50 for PI3K-alpha kinase (unknown origin)
[4] = target: T1, Serine/threonine-protein kinase mTOR; assay: Ratio of (E)-4-((2-(4,6-dimorpholino-1,3,5-triazin-2-yl)hydrazono)methyl)-2,6-dimethoxyphenol IC50 to compound IC50 for mTOR kinase (unknown origin)
[5] = target: T2, Phosphatidylinositol 4,5-bisphosphate 3-kinase catalytic subunit alpha isoform; assay: Inhibition of PI3K-alpha kinase (unknown origin) using L-alpha-phosphatidylinositol as substrate after 60 mins by luminescence assay
[6] = Ratio of (E)-4-((2-(4,6-dimorpholino-1,3,5-triazin-2-yl)hydrazono)methyl)-2,6-dimethoxyphenol IC50 to compound IC50 for human H460 cells; type: functional
PC-3 = assay: Ratio of (E)-4-((2-(4,6-dimorpholino-1,3,5-triazin-2-yl)hydrazono)methyl)-2,6-dimethoxyphenol IC50 to compound IC50 for human PC3 cells; type: functional
[7] = Cytotoxicity against human PC3 cells after 72 hrs by MTT assay; type: functional, cell-based; conditions: PC-3, 72 h
How it was run: (§1)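 MTT assay on H460 and PC-3 cells grown in MEM with 10% FBS. MTT was added at […] and incubated with the cells for 4 h at 37 °C. Formazan was dissolved in DMSO and absorbance read at 492 nm against a 630 nm reference. Each compound was tested three times per cell line; IC50 values are averages of two determinations.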

[8] = Cytotoxicity against human H460 cells after 72 hrs by MTT assay; type: functional, cell-based; conditions: NCI-H460, 72 h; how it was run: as §1

T2 sequence (P42336 whole entry, canonical isoform): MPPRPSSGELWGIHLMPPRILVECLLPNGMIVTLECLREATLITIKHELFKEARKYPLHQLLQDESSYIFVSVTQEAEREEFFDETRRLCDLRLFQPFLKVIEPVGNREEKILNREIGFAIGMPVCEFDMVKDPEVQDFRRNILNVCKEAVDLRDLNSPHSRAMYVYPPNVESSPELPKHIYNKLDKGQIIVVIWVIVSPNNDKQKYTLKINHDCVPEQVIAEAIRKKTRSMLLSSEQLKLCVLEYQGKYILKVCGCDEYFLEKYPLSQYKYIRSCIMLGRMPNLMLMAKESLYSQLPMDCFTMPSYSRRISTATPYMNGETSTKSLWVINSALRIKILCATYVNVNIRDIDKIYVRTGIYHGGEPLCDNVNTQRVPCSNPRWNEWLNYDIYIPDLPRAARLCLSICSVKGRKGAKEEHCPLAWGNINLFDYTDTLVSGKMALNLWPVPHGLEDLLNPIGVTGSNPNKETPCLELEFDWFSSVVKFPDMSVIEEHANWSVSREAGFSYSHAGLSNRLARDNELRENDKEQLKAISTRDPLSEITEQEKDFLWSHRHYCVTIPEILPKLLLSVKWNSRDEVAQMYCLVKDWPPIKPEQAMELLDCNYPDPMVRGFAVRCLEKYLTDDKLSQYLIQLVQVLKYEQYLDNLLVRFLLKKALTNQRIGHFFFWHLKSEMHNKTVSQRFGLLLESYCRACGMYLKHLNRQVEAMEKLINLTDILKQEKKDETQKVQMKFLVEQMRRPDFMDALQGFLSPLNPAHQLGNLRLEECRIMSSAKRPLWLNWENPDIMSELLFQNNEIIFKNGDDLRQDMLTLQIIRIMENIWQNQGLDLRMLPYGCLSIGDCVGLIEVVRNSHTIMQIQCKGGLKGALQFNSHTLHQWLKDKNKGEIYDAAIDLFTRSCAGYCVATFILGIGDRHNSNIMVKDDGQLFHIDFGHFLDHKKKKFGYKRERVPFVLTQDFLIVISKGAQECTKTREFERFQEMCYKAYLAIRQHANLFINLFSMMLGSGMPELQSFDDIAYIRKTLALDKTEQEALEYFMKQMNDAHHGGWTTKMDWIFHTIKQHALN

`O=C(O)c1ccc2occ(/C=N/Nc3nc(N4CCOCC4)c4ccsc4n3)c(=O)c2c1` showed an IC50 [1] of 160 nM, an inhibition [2] of 90.6% and a Ratio IC50 [3] of over 5. The Ratio IC50 [4] was 8.6, the IC50 [5] was 2350 nM and the “Ratio IC50” value [6] was 7.9. For the same compound, the “Ratio IC50” value (PC-3) was 19.1, the IC50 [7] was 850 nM and the IC50 [8] was 1200 nM.

Work on `N#Cc1cccc(Cn2cc(/C=N/Nc3nc(N4CCOCC4)nc(N4CCOCC4)n3)c3ccccc32)c1` yielded an IC50 [1] of 16600 nM.

In the case of `O=c1c(/C=N/Nc2nc(N3CCOCC3)c3ccsc3n2)coc2ccc([N+](=O)[O-])cc12`, the IC50 [1] is reported as 920 nM, the inhibition [2] is reported as 91.2% and the IC50 [5] is reported as 1530 nM. It also gave an IC50 [7] of 1420 nM and an IC50 [8] of 3240 nM.

In the case of `O=C(O)c1ccc2occ(/C=N/Nc3nc(N4CCOCC4)c4sccc4n3)c(=O)c2c1`, the IC50 [1] is reported as 3310 nM, the inhibition [2] is reported as 95% and the IC50 [5] is reported as 1810 nM. The IC50 [7] was 6260 nM.

`O=c1c(/C=N/Nc2nc(N3CCOCC3)c3sccc3n2)coc2ccc([N+](=O)[O-])cc12` showed an IC50 [1] of 4620 nM, an inhibition [2] of 58.8% and an IC50 [5] of over 10000 nM. It also gave an IC50 [7] of 6900 nM.

`COc1cc(/C=N/Nc2nc(N3CCOCC3)nc(N3CCOCC3)n2)cc(OC)c1O` gave an IC50 [5] of over 10000 nM.

Work on `Fc1cccc(Cn2cc(/C=N/Nc3nc(N4CCOCC4)c4sccc4n3)c3ccccc32)c1` yielded an IC50 [1] of over 30000 nM.
